JMJD2C inh – inhibitors of GASC-1 histone demethylase, primary screen, biochemical, fluorescence, DELFIA europium; Lysine-specific demethylase 4C (Homo sapiens), Q9H3R0; GST-JMJD2C(1-420) H3K9me3 demethylation; inhibition, % at 2.35 µM; 0.069% of 330,000 active; AID 2099, 2009;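 active = more than half of a compound's replicate wells show inhibition beyond 50%, single wells judged on their own value; inconclusive = some, but no more than half, of replicates pass 50% inhibition; inactive = no replicate passes 50% inhibition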;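 note: signal counts dimethyl H3K9 product captured on neutravidin plate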
FAS-TE inh – FAS thioesterase domain inhibitors, primary screen, biochemical, fluorescence intensity, uHTS | Fatty acid synthase (Homo sapiens), P49327 | recombinant FAS-TE, OMFH fluorogenic substrate, fluorescence endpoint | inhibition, % at 15 µM | 0.67% of 360,000 active | AID 602261, 2012;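 active = compounds whose normalised, plate-corrected inhibition of enzyme fluorescence in the single-dose primary screen is 50% or more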
Target sequence (P49327 whole entry, looked up, the tested form may be a part): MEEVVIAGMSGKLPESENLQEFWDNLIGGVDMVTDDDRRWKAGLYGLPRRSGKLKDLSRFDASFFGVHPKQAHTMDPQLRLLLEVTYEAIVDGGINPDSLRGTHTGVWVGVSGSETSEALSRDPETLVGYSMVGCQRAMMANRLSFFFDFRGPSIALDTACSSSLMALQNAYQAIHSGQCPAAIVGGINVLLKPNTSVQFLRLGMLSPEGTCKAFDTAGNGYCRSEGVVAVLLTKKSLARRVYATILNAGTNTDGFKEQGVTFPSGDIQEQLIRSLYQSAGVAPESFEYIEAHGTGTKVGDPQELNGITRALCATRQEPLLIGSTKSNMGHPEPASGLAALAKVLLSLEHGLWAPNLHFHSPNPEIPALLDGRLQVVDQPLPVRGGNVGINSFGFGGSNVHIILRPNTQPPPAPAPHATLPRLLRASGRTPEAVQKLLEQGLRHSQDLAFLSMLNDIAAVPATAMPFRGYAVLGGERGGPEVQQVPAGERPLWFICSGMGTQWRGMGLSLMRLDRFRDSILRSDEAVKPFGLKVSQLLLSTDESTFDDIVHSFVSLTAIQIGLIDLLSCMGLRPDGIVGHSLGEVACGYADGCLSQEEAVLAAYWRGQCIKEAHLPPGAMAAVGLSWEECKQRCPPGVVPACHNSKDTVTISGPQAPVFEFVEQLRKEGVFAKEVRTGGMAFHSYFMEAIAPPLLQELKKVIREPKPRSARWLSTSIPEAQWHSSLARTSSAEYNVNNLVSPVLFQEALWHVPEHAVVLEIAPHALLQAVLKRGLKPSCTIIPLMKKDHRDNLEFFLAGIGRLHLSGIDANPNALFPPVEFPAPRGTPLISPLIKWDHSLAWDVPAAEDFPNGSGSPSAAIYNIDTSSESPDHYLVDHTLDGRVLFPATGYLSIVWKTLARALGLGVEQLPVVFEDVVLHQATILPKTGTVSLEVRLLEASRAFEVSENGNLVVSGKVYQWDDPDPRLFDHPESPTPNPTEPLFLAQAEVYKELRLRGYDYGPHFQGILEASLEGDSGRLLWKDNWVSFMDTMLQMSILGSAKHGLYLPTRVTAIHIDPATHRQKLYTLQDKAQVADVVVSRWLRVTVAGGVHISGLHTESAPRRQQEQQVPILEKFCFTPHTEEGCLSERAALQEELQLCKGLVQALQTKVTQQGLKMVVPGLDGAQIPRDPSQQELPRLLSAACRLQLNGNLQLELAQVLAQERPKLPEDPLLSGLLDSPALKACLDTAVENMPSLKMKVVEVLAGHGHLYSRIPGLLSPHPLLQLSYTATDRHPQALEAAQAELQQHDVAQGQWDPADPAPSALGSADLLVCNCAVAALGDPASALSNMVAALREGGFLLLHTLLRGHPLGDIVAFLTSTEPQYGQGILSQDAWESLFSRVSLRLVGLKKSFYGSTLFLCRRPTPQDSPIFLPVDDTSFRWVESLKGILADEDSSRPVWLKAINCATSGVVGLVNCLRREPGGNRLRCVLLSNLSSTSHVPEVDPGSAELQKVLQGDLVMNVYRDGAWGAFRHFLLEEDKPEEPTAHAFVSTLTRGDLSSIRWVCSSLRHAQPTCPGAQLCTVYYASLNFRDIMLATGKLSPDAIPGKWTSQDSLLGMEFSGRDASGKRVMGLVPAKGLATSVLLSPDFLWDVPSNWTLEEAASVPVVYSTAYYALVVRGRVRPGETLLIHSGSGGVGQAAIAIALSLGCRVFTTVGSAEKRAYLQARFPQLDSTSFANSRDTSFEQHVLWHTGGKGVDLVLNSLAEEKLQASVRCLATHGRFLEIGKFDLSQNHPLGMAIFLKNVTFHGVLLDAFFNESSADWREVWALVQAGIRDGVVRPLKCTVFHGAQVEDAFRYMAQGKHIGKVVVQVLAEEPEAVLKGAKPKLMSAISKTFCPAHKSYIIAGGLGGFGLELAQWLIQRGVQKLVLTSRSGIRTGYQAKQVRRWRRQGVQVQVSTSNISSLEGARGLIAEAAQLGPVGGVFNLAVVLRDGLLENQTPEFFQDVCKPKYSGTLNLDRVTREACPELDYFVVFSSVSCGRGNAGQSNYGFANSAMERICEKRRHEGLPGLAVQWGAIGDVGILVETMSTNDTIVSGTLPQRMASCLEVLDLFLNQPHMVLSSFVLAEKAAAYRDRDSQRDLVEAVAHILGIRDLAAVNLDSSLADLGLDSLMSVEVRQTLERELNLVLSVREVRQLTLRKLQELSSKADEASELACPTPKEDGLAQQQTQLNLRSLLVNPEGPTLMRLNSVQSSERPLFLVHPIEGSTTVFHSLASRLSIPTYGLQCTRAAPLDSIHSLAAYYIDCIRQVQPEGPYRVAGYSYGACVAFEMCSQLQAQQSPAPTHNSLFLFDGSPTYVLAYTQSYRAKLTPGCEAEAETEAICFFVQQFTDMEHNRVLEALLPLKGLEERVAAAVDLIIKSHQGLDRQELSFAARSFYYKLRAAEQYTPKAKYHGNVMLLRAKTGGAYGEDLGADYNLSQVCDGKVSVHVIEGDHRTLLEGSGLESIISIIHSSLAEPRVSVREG
Arr AP2 block – inhibitors of beta-arrestin/AP2 binding, primary screen, biochemical, GPCR trafficking, flow cytometry. inhibition, % at 10 µM. FITC-arrestin peptide / GST-AP2 beads; AP2 beta2 appendage carries R879A mutation. 0.31% of 340,000 active;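 active = inhibition above a set limit, near 3 SD of compounds lacking own fluorescence, cut at about 54% in these data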
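System: GST-AP2 R879A glutathione beads | Also added: FITC-arrestin peptide, 50 nM | Times: 12 min plus 1 h, RT | Signal: Bead flow cytometry, FITC channel | Buffer or medium: PBS with 0.05% Tween 20 and 0.1% BSA | Read-out basis: Percent drop in bead-associated FITC signal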
SENP1 FRET inh – human SENP1 catalytic domain inhibitors, primary screen, biochemical, FRET, uHTS. Sentrin-specific protease 1 (Homo sapiens), Q9P0U3. recombinant SENP1 catalytic domain, CyPet-SUMO1-YPet FRET cleavage. inhibition, % at 10 µM. 0.21% of 360,000 active. AID 624204, 2012;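 active = inhibition at least 30% at 10 µM, raw YFP signal under a set limit, fluorescence ratio 0.5 to 1.5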
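Assay system – human recombinant His6-tagged SENP1 catalytic domain enzyme · Input – SENP1 enzyme, 20 pM final · Buffer or medium – Tris pH 8 buffer plus EDTA, NaCl, BME, BSA, NP40, catalase · Schedule – 50 min reaction at room temperature · Technique – FRET read of cyan and yellow fluorescence · Control set – no-enzyme wells low, DMSO-plus-enzyme wells high control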
FAS-TE inh conf – FAS thioesterase domain inhibitors, confirmation, biochemical, fluorescence intensity, single concentration; shares compounds with FAS-TE inh; recombinant FAS-TE, OMFH fluorogenic substrate; inhibition, % at 15 µM; 45% of 2,300 active; AID 624325, 2012;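 active = compounds inhibiting the enzyme by at least 50% at 15 µM in any one of the replicates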
Of the large screens only hits and unclear results are named; the others gave an inactive call (follow-up assays come after a bar, where shown). A selection: hits, their analogues and other compounds. The true share with any hit is near 1.1%.

CN(Cc1ccccc1)C(=O)COC(=O)c1cc([N+](=O)[O-])ccc1N1CCOCC1	FAS-TE inh 92 | FAS-TE inh conf 91
CC1(C)NC(=O)N(CC(=O)N2CCN(c3cccc(C(F)(F)F)c3)CC2)C1=O	none
CC(OC(=O)Cc1n[nH]c(=O)c2ccccc12)C(=O)Nc1cc(Cl)cc(Cl)c1 (stereo not given)	none
COc1ccc(S(=O)(=O)N2CCOCC2)cc1NC(=O)c1ccc(S(=O)(=O)N(C)c2ccccc2OC)cc1	FAS-TE inh 60.9 (no result: JMJD2C inh) | FAS-TE inh conf inactive
O=C1N[C@@H](Cc2ccccc2)C(=O)N2[C@H]1C[C@]1([C@]34C[C@H]5C(=O)N[C@@H](Cc6ccccc6)C(=O)N5[C@H]3N(S(=O)(=O)c3ccccc3)c3ccccc34)c3ccccc3N(S(=O)(=O)c3ccccc3)[C@H]21	FAS-TE inh 76.7 | FAS-TE inh conf inactive
Cc1ccc(NC(=O)/C(=C\c2ccccc2)NC(=O)/C=C/c2ccccc2)cc1	FAS-TE inh 72.7 | FAS-TE inh conf inactive
Cn1c(N)c(C(=O)COC(=O)CCC2CCCC2)c(=O)n(C)c1=O	none
O=C(Nc1ccc(Cl)cc1)C1CCN(C(=O)c2ccco2)CC1	none
CC(=O)OC1CC2C(C)(C)C(=O)C=CC2(C)C2CCC3(C)C(c4ccoc4)OC(=O)C4OC43C12C (stereo not given)	none (no result: JMJD2C inh, Arr AP2 block)
CC(C)c1ccc(CCNC(=O)c2ccc([N+](=O)[O-])cc2)cc1	FAS-TE inh 66 | FAS-TE inh conf 73
CC1C(=O)N(Cc2cn(Cc3ccco3)nn2)CCS(=O)(=O)N1Cc1ccc(-c2ccccc2)cc1 (stereo not given)	none (no result: JMJD2C inh, Arr AP2 block)
Cc1ccccc1-n1cnc2c(sc3nc(N4CCOCC4)c4c(c32)CCCC4)c1=O	FAS-TE inh 65.8 | FAS-TE inh conf inactive
COc1ccc(C(=O)N/C(=C\c2ccc([N+](=O)[O-])cc2)C(=O)NC(CCSC)C(=O)O)cc1 (stereo not given)	FAS-TE inh 57.1 | FAS-TE inh conf 52.8
COC(=O)[C@]1(Cc2ccccc2)N[C@H](CN(C)S(=O)(=O)c2ccc(C(C)(C)C)cc2)[C@@H]2C(=O)N(Cc3ccccc3)C(=O)[C@@H]21	FAS-TE inh 55 | FAS-TE inh conf inactive
CCCCOC(=O)C(C#N)c1nc2ccccc2nc1N1CCN(Cc2ccc3c(c2)OCO3)CC1 (stereo not given)	none (no result: JMJD2C inh)
CN1CCN(c2ccc(Cl)cc2NC(=O)c2ccc(S(=O)(=O)N(C)C)cc2)CC1	none
COc1ccc(S(=O)(=O)N(C)C[C@H]2Oc3c(NC(=O)CCC(F)(F)F)cccc3C(=O)N([C@H](C)CO)C[C@@H]2C)cc1	none
O=C(Nc1nc2cc(Cl)ccc2s1)C1CCCN(S(=O)(=O)c2cccc3cccnc23)C1 (stereo not given)	FAS-TE inh 69 | FAS-TE inh conf inactive
CC(=O)O[C@H]1C(=O)[C@@]2(C)C([C@H](OC(=O)c3ccccc3)[C@]3(O)C[C@H](OC(=O)[C@H](O)[C@@H](NC(=O)c4ccccc4)c4ccccc4)C(C)=C1C3(C)C)[C@]1(OC(C)=O)CO[C@@H]1C[C@H]2O (stereo not given in full)	FAS-TE inh 52.5 | FAS-TE inh conf inactive
CCc1cc2c(-n3nc(C)cc3C)ncnc2s1	none
CCOC(=O)C1CCN(C(=O)c2cc3c(ccc4ccccc43)o2)CC1	none
COC(=O)[C@@H](c1ccccc1)N(C)S(=O)(=O)c1cccc(S(=O)(=O)N(C)[C@@H](C(=O)OC)c2ccccc2)c1	FAS-TE inh 53 | FAS-TE inh conf inactive
COc1ccc(NC(=O)c2c[nH]n3c(=O)cc(C4CCN(C(=O)OC(C)(C)C)CC4)nc23)cc1Cl	none
COc1ccc2[nH]c3c(c2c1)CCN1C(=O)C(CC(=O)NC(C)(C)C)C[C@H](C(=O)N2CCOCC2)[C@@]31CCC1CCCC1 (stereo not given in full)	FAS-TE inh 53.4 (no result: JMJD2C inh) | FAS-TE inh conf 68.8
COc1ccc(NC(=S)N(Cc2cccc(Br)c2)CC2CCC(C(=O)O)CC2)cc1 (stereo not given)	none
Cc1cc2oc(=O)cc(CN3CCN(S(=O)(=O)/C=C/c4ccccc4)CC3)c2cc1C	FAS-TE inh 54.1 | FAS-TE inh conf inactive
CCCCSc1nc2ccc(Nc3nc(N4CCOCC4)nc(N4CCOCC4)n3)cc2s1	FAS-TE inh 85.5 | FAS-TE inh conf inactive
COc1cc(/C=C/C(=O)N[C@@H](Cc2c[nH]c3ccccc23)C(=O)O)ccc1O	none
CCOC(=O)C1=C(COC(=O)CNC(=O)c2ccccc2F)NC(=O)NC1C (stereo not given)	none
Cc1ccc(C(=O)O)cc1NC(=S)NCCc1ccccc1	none
COc1ccc([N+](=O)[O-])cc1C(=O)Nc1ccc(Cc2ccncc2)cc1	FAS-TE inh 60.0 | FAS-TE inh conf 53.6
CC(=O)CC(C)(C)n1nnc(-c2ccccc2)n1	none
CC1(C)CC(=O)C(C=NCCN2CCOCC2)=C(O)C1	none
CCc1noc(C)c1C(=O)Nc1ccc(C)c(S(=O)(=O)N2CCCCCC2)c1	none
CC(=O)O[C@@H]1C[C@H]2C(C)(C)C(=O)C=C[C@]2(C)[C@H]2CC[C@@]3(C)[C@H](c4ccoc4)OC(=O)[C@H]4O[C@]43[C@@]21C	FAS-TE inh 51 | FAS-TE inh conf inactive
CCCCN(C=O)c1c(CC)nc2c(OCc3ccc(Cl)cc3Cl)cccn12	FAS-TE inh 55.2 (no result: JMJD2C inh, Arr AP2 block) | FAS-TE inh conf 60.6
COc1ccc2[nH]c3c(c2c1)CCN1C(=O)C(CC(=O)NCc2ccco2)C[C@H](C(=O)N2CCOCC2)[C@@]31CCC1CCCC1 (stereo not given in full)	FAS-TE inh 64.6 (no result: JMJD2C inh) | FAS-TE inh conf 76.3
O=C(Cn1cc([N+](=O)[O-])ccc1=O)N1CCc2ccccc2C1	FAS-TE inh 67 | FAS-TE inh conf 69
CCCSc1cc(NCCOC(=O)CCC)c([N+](=O)[O-])c2nonc12	FAS-TE inh 51 | FAS-TE inh conf 58
C[C@@H]1CN([C@H](C)CO)C(=O)c2cc(NS(=O)(=O)c3ccc(F)cc3)ccc2O[C@@H]1CN(C)Cc1ccc(Cl)c(Cl)c1	none (no result: JMJD2C inh)
O=C(NCCCN1CCOCC1)c1cc2c(s1)CCCC2	none
O=C(N[C@@H](Cc1ccccc1)c1nc2ccccc2[nH]1)c1cc([N+](=O)[O-])ccc1Cl	none
O=C(CNc1cc(S(=O)(=O)N2CCCC2)ccc1OCC(F)(F)F)Nc1ccc(SC(F)F)cc1	FAS-TE inh 65.1 | FAS-TE inh conf 56.5
CCCCOc1ccc(C(O)(CC)CCN2CCOCC2)cc1 (stereo not given)	none
C[C@H]1COC2=C1C(=O)C(=O)c1c2ccc2c1CCCC2(C)C	JMJD2C inh inconclusive
Cc1ccc(O)c(NC(=O)c2cc([N+](=O)[O-])ccc2Cl)c1	FAS-TE inh 54 | FAS-TE inh conf 60
Cc1c(Br)c([N+](=O)[O-])nn1CC(=O)N1CCc2ccccc2C1	FAS-TE inh 64 | FAS-TE inh conf 59
CCCC(C)c1nnc(NC(=O)c2cc(C(=O)OC)cc([N+](=O)[O-])c2)s1 (stereo not given)	FAS-TE inh 54.7 | FAS-TE inh conf 58.1
CCOC(=O)C1=CC[C@H]2c3c(c4ccccc4n3C)C(=O)C1N2C(=O)OC(C)(C)C	FAS-TE inh 63 | FAS-TE inh conf 46
O=C(Sc1nnc(-c2ccccc2)o1)N1c2ccccc2Sc2ccccc21	FAS-TE inh 60 | FAS-TE inh conf 28
COc1ccc(CNS(=O)(=O)c2cn(C)c(=O)n(C)c2=O)cc1	none
COc1ccc(S(=O)(=O)N2CCCCC2)cc1NC(=O)c1ccc2ccccc2n1	FAS-TE inh 52.8 | FAS-TE inh conf inactive
